≈ marks a conversion by molar mass, not a printed value.
These compounds were tested on Mycobacterium tuberculosis (assay: Antimicrobial activity against Mycobacterium tuberculosis H37Rv ATCC 27294 by microplate alamar blue assay).
Format: functional, organism-based
Summary of the method: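 M. tuberculosis H37Rv (ATCC 27294) grown in BACTEC 12B medium and tested by microplate Alamar Blue assay. Compounds were dissolved in DMSO, diluted with distilled water, and tested as ten 2-fold dilutions. Read-out was fluorescence. IC90 is the concentration giving 90% fluorescence reduction versus controls; IC50 is defined the same way at 50%.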

`CCOC(=O)Cn1nc(-c2ccc(C)cc2)ccc1=O` and `COC(=O)Cn1nc(-c2ccc(C)cc2)ccc1=O` cannot be ordered by IC50: > 100 µg/mL for the first, > 100 µg/mL for the second.

`C=CCn1nc(-c2ccc(Br)cc2)ccc1=O` and `C=CCn1nc(-c2ccc(Cl)cc2)ccc1=O` are within 1.5-fold of each other in IC50: 37.8 µg/mL (≈ 130 µM) for the first, 36.6 µg/mL (≈ 148 µM) for the second.

`C=CCn1nc(-c2ccc(C)cc2)ccc1=O` and `C#CCn1nc(-c2ccc(C)cc2)ccc1=O` are within 1.5-fold of each other in IC50: 60.7 µg/mL (≈ 268 µM) for the first, 63.7 µg/mL (≈ 284 µM) for the second.

Going from `C#CCn1nc(-c2ccc(Cl)cc2)ccc1=O` to `C#CCn1nc(-c2ccc(Br)cc2)ccc1=O`, the IC50 rises from 34.7 µg/mL (≈ 142 µM) to 97.8 µg/mL (≈ 338 µM) (2.8-fold).

Compared with `COC(=O)Cn1nc(-c2ccc(Cl)cc2)ccc1=O`, `CCOC(=O)Cn1nc(-c2ccc(Cl)cc2)ccc1=O` is higher in IC50: 94.2 µg/mL (≈ 338 µM) for the first, > 100 µg/mL for the second.

Compared with `COC(=O)Cn1nc(-c2ccc(Br)cc2)ccc1=O`, `CCOC(=O)Cn1nc(-c2ccc(Br)cc2)ccc1=O` is higher in IC50: 73.2 µg/mL (≈ 227 µM) for the first, > 100 µg/mL for the second.

`NC(=O)Cn1nc(-c2ccc(Cl)cc2)ccc1=O` and `NC(=O)Cn1nc(-c2ccc(Br)cc2)ccc1=O` cannot be ordered by IC50: > 100 µg/mL for the first, > 100 µg/mL for the second.

First: Cc1ccc(-c2ccc(=O)n(CC(N)=O)n2)cc1
Second: CCOC(=O)C(C)n1nc(-c2ccc(C)cc2)ccc1=O (stereo unspecified)
The IC50 of the first is higher: > 100 µg/mL for the first, 64.9 µg/mL (≈ 227 µM) for the second.

`CCOC(=O)C(C)n1nc(-c2ccc(Cl)cc2)ccc1=O` (stereo unspecified) and `CCOC(=O)C(C)n1nc(-c2ccc(Br)cc2)ccc1=O` (stereo unspecified) are within 1.5-fold of each other in IC50: 28.6 µg/mL (≈ 93.2 µM) for the first, 26.8 µg/mL (≈ 76.5 µM) for the second.

`CCOC(=O)Cn1nc(-c2ccc(C)cc2)ccc1=O` and `COC(=O)Cn1nc(-c2ccc(C)cc2)ccc1=O` cannot be ordered by IC90: > 100 µg/mL for the first, > 100 µg/mL for the second.

`C=CCn1nc(-c2ccc(Br)cc2)ccc1=O` and `C=CCn1nc(-c2ccc(Cl)cc2)ccc1=O` are within 1.5-fold of each other in IC90: 46.8 µg/mL (≈ 161 µM) for the first, 61.6 µg/mL (≈ 250 µM) for the second.

`C=CCn1nc(-c2ccc(C)cc2)ccc1=O` and `C#CCn1nc(-c2ccc(C)cc2)ccc1=O` are within 1.5-fold of each other in IC90: 76.5 µg/mL (≈ 338 µM) for the first, 89.2 µg/mL (≈ 398 µM) for the second.

`C#CCn1nc(-c2ccc(Cl)cc2)ccc1=O` and `C#CCn1nc(-c2ccc(Br)cc2)ccc1=O` cannot be ordered by IC90: > 100 µg/mL for the first, > 100 µg/mL for the second.

`COC(=O)Cn1nc(-c2ccc(Cl)cc2)ccc1=O` and `CCOC(=O)Cn1nc(-c2ccc(Cl)cc2)ccc1=O` cannot be ordered by IC90: > 100 µg/mL for the first, > 100 µg/mL for the second.

`COC(=O)Cn1nc(-c2ccc(Br)cc2)ccc1=O` and `CCOC(=O)Cn1nc(-c2ccc(Br)cc2)ccc1=O` cannot be ordered by IC90: > 100 µg/mL for the first, > 100 µg/mL for the second.

`NC(=O)Cn1nc(-c2ccc(Cl)cc2)ccc1=O` and `NC(=O)Cn1nc(-c2ccc(Br)cc2)ccc1=O` cannot be ordered by IC90: > 100 µg/mL for the first, > 100 µg/mL for the second.

First: Cc1ccc(-c2ccc(=O)n(CC(N)=O)n2)cc1
Second: CCOC(=O)C(C)n1nc(-c2ccc(C)cc2)ccc1=O (stereo unspecified)
The IC90 of the first is higher: > 100 µg/mL for the first, 84 µg/mL (≈ 293 µM) for the second.

`CCOC(=O)C(C)n1nc(-c2ccc(Cl)cc2)ccc1=O` (stereo unspecified) and `CCOC(=O)C(C)n1nc(-c2ccc(Br)cc2)ccc1=O` (stereo unspecified) are within 1.5-fold of each other in IC90: 46 µg/mL (≈ 150 µM) for the first, 47.5 µg/mL (≈ 135 µM) for the second.

Reference: ChEMBL document CHEMBL1275300, “Synthesis and antituberculosis activity of some new pyridazine derivatives. Part II” (Eur J Med Chem, 2010)
